Reference: article PMC7496240 (Chemmedchem, 2020)

Biological target: T1, murine ovastacin (Mus musculus, UniProt Q6HA09)
T1 sequence (Q6HA09 86-435 limits assumed): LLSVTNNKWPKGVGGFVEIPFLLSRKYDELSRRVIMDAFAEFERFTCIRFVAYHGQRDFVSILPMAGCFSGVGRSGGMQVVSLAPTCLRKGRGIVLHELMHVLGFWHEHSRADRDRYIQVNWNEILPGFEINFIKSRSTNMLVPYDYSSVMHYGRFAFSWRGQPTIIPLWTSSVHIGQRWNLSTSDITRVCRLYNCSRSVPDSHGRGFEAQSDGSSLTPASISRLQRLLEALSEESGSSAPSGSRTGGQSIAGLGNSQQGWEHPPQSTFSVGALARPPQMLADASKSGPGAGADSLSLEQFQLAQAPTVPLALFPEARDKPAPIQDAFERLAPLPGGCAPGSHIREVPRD
Assay: fluorogenic enzyme activity assay, inhibition of murine ovastacin
Assay type: biochemical
In short: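 Recombinant mouse ovastacin was activated with human plasmin (30 min, 10:1 molar ratio). Active enzyme was 1 nM, set by titration with murine fetuin-B. Buffer: 150 mM NaCl, 50 mM Tris·HCl pH 7.4, 0.01% Brij-35, at 37 °C; inhibitors were in DMSO. Reactions started with 25 μM Edans/Dabcyl peptide substrate (final DMSO 1.4%). Initial rates were read ≥1000 s, then proteinase K gave full-turnover calibration. Apparent Ki came from the Morrison equation; two independent experiments, in triplicate.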

Compound	Ki [µM]
O=C(CCN(Cc1ccncc1)Cc1ccc(Cl)c(O)c1F)NO [Compound 18]	8.18 ± 0.29
O=C(CCN(Cc1ccc2c(c1)OCO2)Cc1ccc(Cl)cc1F)NO [Compound 14]	1.96 ± 0.08
O=C(CCN(Cc1ccc(Cl)cc1F)Cc1ccc(Cl)c(O)c1F)NO [Compound 12]	0.75 ± 0.04
O=C(CCN(Cc1cccnc1)Cc1ccc2c(c1)OCO2)NO [Compound 15]	8.12 ± 0.34
O=C(CCN(Cc1ccncc1)Cc1ccc2c(c1)OCO2)NO [Compound 17]	7.58 ± 0.36
O=C(CCN(Cc1ccc2c(c1)OCO2)Cc1ccc(Cl)c(O)c1F)NO [Compound 13]	0.68 ± 0.02
